{"data": "Measured values gathered from unrelated publications", "target": "Serine/threonine-protein kinase TBK1 (TBK1, Homo sapiens, UniProt Q9UHD2)", "Sequence (Q9UHD2 1-729, as in one of the studies)": "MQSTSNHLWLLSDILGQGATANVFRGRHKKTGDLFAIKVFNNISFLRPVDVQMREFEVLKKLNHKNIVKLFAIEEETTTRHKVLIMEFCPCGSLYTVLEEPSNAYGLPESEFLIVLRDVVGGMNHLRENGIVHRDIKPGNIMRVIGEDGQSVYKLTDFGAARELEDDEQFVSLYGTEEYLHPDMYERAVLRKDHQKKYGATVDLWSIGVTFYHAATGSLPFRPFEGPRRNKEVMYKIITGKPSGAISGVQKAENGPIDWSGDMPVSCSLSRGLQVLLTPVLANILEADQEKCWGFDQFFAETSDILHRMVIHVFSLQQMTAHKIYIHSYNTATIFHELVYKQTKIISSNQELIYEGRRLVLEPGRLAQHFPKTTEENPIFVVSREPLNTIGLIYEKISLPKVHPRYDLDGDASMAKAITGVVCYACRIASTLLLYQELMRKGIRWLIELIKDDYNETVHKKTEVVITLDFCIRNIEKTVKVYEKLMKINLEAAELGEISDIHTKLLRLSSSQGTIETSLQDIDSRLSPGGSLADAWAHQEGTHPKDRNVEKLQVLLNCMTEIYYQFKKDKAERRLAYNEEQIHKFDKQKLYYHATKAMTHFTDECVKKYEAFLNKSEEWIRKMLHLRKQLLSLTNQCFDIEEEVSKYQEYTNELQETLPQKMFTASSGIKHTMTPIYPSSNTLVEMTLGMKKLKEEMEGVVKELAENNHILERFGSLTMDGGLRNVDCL", "note": "Lines come from different studies, so protocols differ."}
{"SMILES": "N[C@H]1CCN(c2nccc(-c3cnn4ncccc34)n2)C1", "effect on": "binding", "tested at": "1 µM", "remaining binding [%]": 100}
{"SMILES": "O=C(c1ccc(Nc2ncc(Cl)c(-c3cc4ccccc4s3)n2)cc1)N1CCC(N2CCCC2)CC1", "effect on": "binding", "technique": "competition with immobilised ligand", "tested at": "1 µM", "remaining binding [%]": 11}
{"SMILES": "C[C@H]1CCN(c2nccc(-c3cnn4ncccc34)n2)C1", "effect on": "binding", "tested at": "1 µM", "remaining binding [%]": 80}
{"SMILES": "COc1ncc2cc3ccccc3nc2c1C#N", "effect on": "cell-free assay", "technique": "competition with immobilised ligand", "tested at": "5 µM", "remaining binding [%]": 98}
{"SMILES": "CN(CCCC(F)(F)F)c1nccc(-c2cnn3ncccc23)n1", "effect on": "binding", "tested at": "1 µM", "remaining binding [%]": 91}
{"SMILES": "FC(F)(F)Oc1cccc(-c2cnc3ccc(-c4ccncc4)nn23)c1", "effect on": "binding", "technique": "competition with immobilised ligand", "tested at": "5 µM", "remaining binding [%]": 54}
{"SMILES": "CS(=O)(=O)NCC[C@H](NC(=O)c1cncc2c1cnn2-c1ccc(F)cc1)c1ccnc(S(C)(=O)=O)c1", "effect on": "cell-free assay", "technique": "competition with immobilised ligand", "tested at": "1 µM", "remaining binding [%]": 94}
{"SMILES": "Nc1ncc2c(n1)-c1c([nH]c3ccc(C#CC4CC4)cc13)CCCC2", "effect on": "binding", "technique": "competition with immobilised ligand", "tested at": "1 µM", "remaining binding [%]": 88}
{"SMILES": "CNC(=O)[C@@H]1CC[C@@H](n2c(-c3ccc4cnccc4c3)nc3ccc(C(=O)NCc4cccc(C(N)=O)c4)cc32)C1", "effect on": "binding", "technique": "competition with immobilised ligand", "tested at": "1 µM", "remaining binding [%]": 95}
{"SMILES": "F[C@@H]1CCN(c2nccc(-c3cnn4ncccc34)n2)C1", "effect on": "binding", "tested at": "1 µM", "remaining binding [%]": 84}
{"SMILES": "CS(=O)(=O)N1CCCC(NC(=O)[C@H](CCC2CCCCC2)NC(=O)c2ccc(CNC(=O)c3cnc4ccccn34)cc2)C1 (stereo partly drawn)", "effect on": "cell-free assay", "technique": "competition with immobilised ligand", "tested at": "0.1 µM", "remaining binding [%]": 75}
{"SMILES": "CN(C)c1nccc(-c2cnn3ncccc23)n1", "effect on": "binding", "tested at": "1 µM", "remaining binding [%]": 82}
{"SMILES": "O=C(NC[C@@H]1[C@H]2CN(C(=O)OCc3cc(C(F)(F)F)cc(C(F)(F)F)c3)C[C@@H]12)c1ccc2[nH]nnc2c1", "effect on": "cell-free assay", "technique": "competition with immobilised ligand", "tested at": "1 µM", "remaining binding [%]": 100}
{"SMILES": "O=C(NCCCN1CCOCC1)c1ccc(Nc2nccc(-c3cc4ccccc4s3)n2)cc1", "effect on": "binding", "technique": "competition with immobilised ligand", "tested at": "1 µM", "remaining binding [%]": 70}
{"SMILES": "O=C(NCC1CCOCC1)c1n[nH]cc1NC(=O)c1c(F)cccc1F", "effect on": "binding", "technique": "competition with immobilised ligand", "tested at": "1 µM", "remaining binding [%]": 96}
{"SMILES": "O=C(Nc1ccc(Oc2ccc(F)cc2)cc1)N1CCc2ncccc2[C@H]1c1ccc(F)cc1", "effect on": "cell-free assay", "technique": "competition with immobilised ligand", "tested at": "1 µM", "remaining binding [%]": 81}
{"SMILES": "c1cncc(-c2cccc(Nc3nccc(NC4CCCCC4)n3)c2)c1", "effect on": "binding", "technique": "competition with immobilised ligand", "tested at": "10 µM", "remaining binding [%]": 62}
{"SMILES": "O=c1nc(-c2ccccn2)sc2ccccc12", "effect on": "binding", "technique": "competition with immobilised ligand", "tested at": "1 µM", "remaining binding [%]": 91}
{"SMILES": "Cc1cnc(Nc2ccc(C(=O)N3CCC(N4CCCC4)CC3)cc2)nc1-c1cc2ccccc2s1", "effect on": "binding", "technique": "competition with immobilised ligand", "tested at": "1 µM", "remaining binding [%]": 4.5}
{"SMILES": "COc1ccnn2ncc(-c3ccnc(N(C)C)n3)c12", "effect on": "binding", "tested at": "1 µM", "remaining binding [%]": 68}
{"SMILES": "CNCc1ccccc1-c1csc([C@@H](C)Nc2nc(C)nc3cc(OC)c(OC)cc23)c1", "effect on": "cell-free assay", "technique": "competition with immobilised ligand", "tested at": "1 µM", "remaining binding [%]": 100}
